Results as given in ChEMBL document CHEMBL5331142, “Novel 1,4-Dihydropyridines as Specific Binders and Activators of SIRT3 Impair Cell Viability and Clonogenicity and Downregulate Hypoxia-Induced Targets in Cancer Cells” (J Med Chem, 2023).
pKd: −log10 of the molar value. Active and inactive are the calls of the source. The calls are words filed in the database; no cut-off is given here.

Assays:
[1] = biological target: T1, NAD-dependent protein deacetylase sirtuin-3, mitochondrial (Homo sapiens) (UniProt Q9NTG7); assay: Activation of N-terminal his-tagged human SIRT3 (114 to 380 residues) deacylation activity expressed in Escherichia coli at 10 uM using ACS2-acK642 as substrate in presence of NAD+ by NADH oxidation-coupled enzymatic assay; conditions: filed as activator
T1 sequence (whole entry): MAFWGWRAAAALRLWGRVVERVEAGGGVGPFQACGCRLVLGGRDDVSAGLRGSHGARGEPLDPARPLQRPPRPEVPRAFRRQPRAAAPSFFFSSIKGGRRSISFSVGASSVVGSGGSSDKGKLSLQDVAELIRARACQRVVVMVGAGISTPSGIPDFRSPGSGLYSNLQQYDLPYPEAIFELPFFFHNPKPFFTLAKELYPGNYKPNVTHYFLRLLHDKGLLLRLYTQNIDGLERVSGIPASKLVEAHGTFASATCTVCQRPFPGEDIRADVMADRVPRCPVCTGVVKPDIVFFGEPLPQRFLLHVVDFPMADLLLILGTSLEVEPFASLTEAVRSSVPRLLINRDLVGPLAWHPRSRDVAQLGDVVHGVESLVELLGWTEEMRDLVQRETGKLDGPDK
How it was run: (§1)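 Coupled PncA/GDH deacylation assay following NADPH oxidation to NADP+. 1.5 μM sirtuin, 50 μM substrate peptide, 100 μM NAD+, compound at 10 μM, 5% final DMSO. Isoform-specific physiological substrates: p53-acK381 (SIRT1), […] (SIRT2), ACS2-acK642 (SIRT3), CPS1-succK537 (SIRT5). Sirtuins expressed in E. coli, Ni-NTA purified, tag cleaved, then size-exclusion chromatography.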

[2] = biological target: T1, NAD-dependent protein deacetylase sirtuin-3, mitochondrial (Homo sapiens); assay: Activation of N-terminal his-tagged human SIRT3 (114 to 380 residues) deacylation activity expressed in Escherichia coli at 100 uM using ACS2-acK642 as substrate in presence of NAD+ by NADH oxidation-coupled enzymatic assay
How it was run: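 Coupled PncA/GDH deacylation assay following NADPH oxidation to NADP+. 1.5 μM SIRT3 (E. coli-expressed, tag removed) with 50 μM ACS2-acK642 peptide and 100 μM NAD+, compound at 100 μM, 5% final DMSO.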

[3] = biological target: T1, NAD-dependent protein deacetylase sirtuin-3, mitochondrial (Homo sapiens); assay: Activation of human SIRT3 overexpressing in human MDA-MB-231 cells assessed as increase in GDH activity at 50 uM incubated for 4 hrs by absorbance assay; format: cell-based
How it was run: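 MDA-MB-231 cells exposed 4 h to 50 μM compound. 10^6 cells lysed in GDH assay buffer for 10 min on ice. Supernatant mixed with developer and glutamate, incubated 3 min at 37 °C, absorbance read at 450 nm with buffer blank subtracted. SIRT3-overexpressing MDA-MB-231 cells served as reference.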

CAL-62 [4] = assay: Downregulation of HIF1alpha expression in human CAL-62 cells at 1 uM incubated for 48 hrs under hypoxia condition by Western blot analysis; format: functional, cell-based
CAL-62 [5] = assay: Downregulation of EPAS-1 expression in human CAL-62 cells at 1 uM incubated for 48 hrs under hypoxia condition by Western blot analysis; format: functional, cell-based
CAL-62 [6] = assay: Downregulation of CA-IX expression in human CAL-62 cells at 1 uM incubated for 48 hrs under hypoxia condition by Western blot analysis; format: functional, cell-based
MDA-MB-231 [7] = assay: Downregulation of HIF1alpha expression in human MDA-MB-231 cells at 1 uM incubated for 48 hrs under hypoxia condition by Western blot analysis; format: functional, cell-based
MDA-MB-231 [8] = assay: Downregulation of EPAS-1 expression in human MDA-MB-231 cells at 1 uM incubated for 48 hrs under hypoxia condition by Western blot analysis; format: functional, cell-based
MDA-MB-231 [9] = assay: Downregulation of CA-IX expression in human MDA-MB-231 cells at 1 uM incubated for 48 hrs under hypoxia condition by Western blot analysis; format: functional, cell-based
[10] = biological target: T2, NAD-dependent protein deacetylase sirtuin-1 (Homo sapiens) (UniProt Q96EB6); assay: Activation of N-terminal his-tagged human SIRT1 expressed in Escherichia coli at 10 uM using p53-acK381 as substrate in presence of NAD+ by NADH oxidation-coupled enzymatic assay; how it was run: as §1
T2 sequence (whole entry): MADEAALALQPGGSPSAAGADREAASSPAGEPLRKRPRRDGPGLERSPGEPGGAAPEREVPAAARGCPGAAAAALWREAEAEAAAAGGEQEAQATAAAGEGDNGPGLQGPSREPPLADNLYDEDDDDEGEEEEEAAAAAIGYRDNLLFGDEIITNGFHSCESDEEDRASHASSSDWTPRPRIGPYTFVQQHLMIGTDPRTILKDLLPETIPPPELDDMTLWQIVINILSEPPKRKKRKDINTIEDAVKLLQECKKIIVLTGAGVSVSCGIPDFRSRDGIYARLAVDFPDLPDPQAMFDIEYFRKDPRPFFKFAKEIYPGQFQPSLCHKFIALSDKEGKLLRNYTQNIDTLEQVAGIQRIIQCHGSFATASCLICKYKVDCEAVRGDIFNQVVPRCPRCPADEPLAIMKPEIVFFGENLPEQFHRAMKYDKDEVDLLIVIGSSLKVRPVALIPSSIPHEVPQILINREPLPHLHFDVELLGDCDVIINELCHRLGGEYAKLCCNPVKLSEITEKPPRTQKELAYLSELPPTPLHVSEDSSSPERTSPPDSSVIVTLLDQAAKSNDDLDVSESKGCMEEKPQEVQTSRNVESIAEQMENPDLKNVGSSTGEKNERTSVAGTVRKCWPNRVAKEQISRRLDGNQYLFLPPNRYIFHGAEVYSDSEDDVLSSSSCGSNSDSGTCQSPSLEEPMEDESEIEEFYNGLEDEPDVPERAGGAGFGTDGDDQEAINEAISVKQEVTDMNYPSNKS

[11] = biological target: T3, NAD-dependent protein deacetylase sirtuin-3, mitochondrial (Homo sapiens, UniProt Q9NTG7); assay: Binding affinity to N-terminal his-tagged human SIRT3 (114 to 380 residues) assessed as dissociation constant by SPR analysis
T3 sequence (Q9NTG7 whole entry): T1 sequence (whole entry)
How it was run: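 SPR with SIRT3 amine-coupled to the chip (sodium acetate pH 4.0; 1500–4000 RU). Analytes diluted to 200 μM in HBSP (20 mM Hepes, 150 mM NaCl, 0.005% P20; 2% DMSO), injected at 5, 10, 20, 40, 80 μM at 30 μL/min. Dissociation after 180 s. Reference chip lacked ligand. Apparent KD by Scatchard analysis. Run twice.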

CAL-62 [12] = assay: Anticancer activity against human CAL-62 cells assessed as reduction in cell viability at 50 uM incubated for 24 to 48 hrs under normoxia condition by trypan blue exclusion assay; format: functional, cell-based; conditions: time 24-48 hrs, TDE = time-dependent effect
How it was run: (§2)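 CAL-62 cells in RPMI 1640 with 10% FBS, treated with 50 μM compound (DMSO) for 24 and 48 h. Hypoxia induced with 200 μM CoCl2, kept in the medium during treatment. Viable cells counted by 0.4% trypan blue staining on a hemocytometer.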

CAL-62 [13] = assay: Anticancer activity against human CAL-62 cells assessed as reduction in cell viability at 50 uM incubated for 24 to 48 hrs under hypoxia condition by trypan blue exclusion assay; format: functional, cell-based; conditions: time 24-48 hrs, TDE = time-dependent effect; how it was run: as §2
CAL-62 [14] = assay: Inhibition of clonogenicity in human CAL-62 cells at 50 uM incubated for 24 to 48 hrs under normoxia condition by crystal violet staining based assay; format: functional; conditions: time 24-48 hrs
How it was run: (§3)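 CAL-62 cells at 80–90% confluence treated with 50 μM compound for 24 or 48 h, in normoxia or with 200 μM CoCl2 (hypoxia). 500 cells replated per 100 mm dish and grown about 7 days. Colonies fixed in 4% formaldehyde, stained with 0.5% crystal violet, and counted.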

CAL-62 [15] = assay: Inhibition of clonogenicity in human CAL-62 cells at 50 uM incubated for 24 to 48 hrs under hypoxia condition by crystal violet staining based assay; format: functional; conditions: time 24-48 hrs; how it was run: as §3
CAL-62 [16] = assay: Downregulation of HIF1alpha expression in human CAL-62 cells at 50 uM incubated for 48 hrs under hypoxia condition by Western blot analysis; format: functional, cell-based
How it was run: (§4)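 CAL-62 or MDA-MB-231 cells made hypoxic with 200 μM CoCl2 for 24 h, then treated with 50 μM compound for 48 h with CoCl2 retained. Lysates (15 or 50 μg protein) immunoblotted for HIF-1α, EPAS-1 or CA-IX with ACTB, ECL detection. 3-TYP (1 μM) as control.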

CAL-62 [17] = assay: Downregulation of CA-IX expression in human CAL-62 cells at 50 uM incubated for 48 hrs under hypoxia condition by Western blot analysis; format: functional, cell-based; how it was run: as §4
[18] = biological target: T4, NAD-dependent protein deacetylase sirtuin-2 (Homo sapiens) (UniProt Q8IXJ6); assay: Activation of N-terminal his-tagged human SIRT2 (43 to 356 residues) expressed in Escherichia coli at 10 uM using p53-acK381 as substrate in presence of NAD+ by NADH oxidation-coupled enzymatic assay
T4 sequence (whole entry): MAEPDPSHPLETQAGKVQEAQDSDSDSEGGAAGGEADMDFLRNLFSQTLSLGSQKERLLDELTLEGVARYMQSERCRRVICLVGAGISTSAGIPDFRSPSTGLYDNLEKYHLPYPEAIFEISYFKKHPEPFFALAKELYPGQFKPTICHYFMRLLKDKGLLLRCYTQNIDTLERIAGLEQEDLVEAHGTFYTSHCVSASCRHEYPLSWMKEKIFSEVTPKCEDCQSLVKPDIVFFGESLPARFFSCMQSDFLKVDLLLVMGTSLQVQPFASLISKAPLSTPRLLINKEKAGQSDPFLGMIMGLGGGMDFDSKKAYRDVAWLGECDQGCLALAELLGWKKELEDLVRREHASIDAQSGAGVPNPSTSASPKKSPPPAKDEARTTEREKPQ

[19] = biological target: NAD-dependent protein deacylase sirtuin-5, mitochondrial (Homo sapiens) (UniProt Q9NXA8); assay: Activation of N-terminal his-tagged human SIRT5 (34 to 302 residues) expressed in Escherichia coli at 10 uM using p53-acK381 as substrate in presence of NAD+ by NADH oxidation-coupled enzymatic assay
Chain of NAD-dependent protein deacylase sirtuin-5, mitochondrial (Homo sapiens) (Q9NXA8 37-310 limits assumed): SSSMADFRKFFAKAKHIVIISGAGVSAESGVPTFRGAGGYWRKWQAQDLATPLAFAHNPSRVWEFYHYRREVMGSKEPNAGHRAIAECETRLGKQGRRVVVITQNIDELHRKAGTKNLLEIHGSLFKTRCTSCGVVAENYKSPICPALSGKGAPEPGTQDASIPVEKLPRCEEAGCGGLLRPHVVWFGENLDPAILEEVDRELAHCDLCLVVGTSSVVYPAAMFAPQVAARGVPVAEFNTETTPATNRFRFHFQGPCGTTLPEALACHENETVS

SMILES | Activity [1] | Activity ([2]; filed as activator) | further results
CCOC(=O)C1=CN(C(=O)c2ccc(C#N)cc2)C=C(C(=O)OCC)C1c1ccccc1 | 120% |  | 
CCOC(=O)C1=CN(C(=O)c2cccc([N+](=O)[O-])c2)C=C(C(=O)OCC)C1c1ccccc1 | 120% |  | 
CCOC(=O)C1=CN(C(=O)c2ccco2)C=C(C(=O)OCC)C1c1ccccc1 | 120% |  | 
CCOC(=O)C1=CN(C(=O)c2cc(OC)c(OC)c(OC)c2)C=C(C(=O)OCC)C1c1ccccc1 | 128% | 269% | Activity ([3]; filed as activator): 175%
c1cncc(-c2cnn[nH]2)c1 |  |  | Activity (CAL-62 [4]): inactive; Activity (CAL-62 [5]): inactive; Activity (CAL-62 [6]): inactive; Activity (MDA-MB-231 [7]): inactive; Activity (MDA-MB-231 [8]): inactive; Activity (MDA-MB-231 [9]): inactive
CCOC(=O)C1=CN(C(=O)c2ccc([N+](=O)[O-])cc2)C=C(C(=O)OCC)C1c1ccccc1 | 120% |  | 
CCOC(=O)C1=CN(C(=O)c2cccs2)C=C(C(=O)OCC)C1c1ccccc1 | 120% |  | 
CCOC(=O)C1=CN(C(=O)c2cccc(OC)c2)C=C(C(=O)OCC)C1c1ccccc1 |  | 217% | Activity [10]: inactive; pKd [11]: 4.11; Activity ([3]; filed as activator): Active; Activity (CAL-62 [12]): Tde; Activity (CAL-62 [13]): Tde; inhibition at 50 µM (CAL-62 [14]): 53%; inhibition at 50 µM (CAL-62 [15]): 53%; Activity (CAL-62 [16]): Active; Activity (CAL-62 [17]): Active; Activity [18]: inactive; Activity [19]: inactive
CCOC(=O)C1=CN(C(=O)c2ccc(OC)cc2)C=C(C(=O)OCC)C1c1ccccc1 | 120% |  | pKd [11]: 4.14; Activity [3]: inactive; Activity (CAL-62 [12]): Tde; Activity (CAL-62 [13]): Tde; Activity (CAL-62 [17]): Active
CCOC(=O)C1=CN(C(=O)c2ccc(Cl)cc2)C=C(C(=O)OCC)C1c1ccccc1 | 120% | 237% | pKd [11]: 4.13
CCOC(=O)C1=CN(C(=O)c2cccc(Cl)c2)C=C(C(=O)OCC)C1c1ccccc1 | 120% | 204% | 
CCOC(=O)C1=CN(C(=O)c2ccc(F)cc2)C=C(C(=O)OCC)C1c1ccccc1 | 120% | 142% | 
CCOC(=O)C1=CN(C(=O)Cc2ccccc2)C=C(C(=O)OCC)C1c1ccccc1 | 176% | Active | 
CCOC(=O)C1=CN(C(=O)C2CCCCC2)C=C(C(=O)OCC)C1c1ccccc1 | 120% | Active | 
CCOC(=O)C1=CN(C(=O)c2cccc(Br)c2)C=C(C(=O)OCC)C1c1ccccc1 | 120% | 214% | 
CCOC(=O)C1=CN(C(=O)c2ccccc2)C=C(C(=O)OCC)C1c1ccccc1 | 157% | 188% | 
CCOC(=O)C1=CN(C(=O)c2ccsc2)C=C(C(=O)OCC)C1c1ccccc1 | 120% |  | Activity [2]: inactive
CCOC(=O)C1=CN(C(=O)c2cccc(F)c2)C=C(C(=O)OCC)C1c1ccccc1 | 120% | 196% | 
CCOC(=O)C1=CN(C(=O)c2ccc(Br)cc2)C=C(C(=O)OCC)C1c1ccccc1 | 120% | 184% | 
